dFosB act-1 = activators of delta FosB homodimer, primary screen, biochemical, fluorescence polarization, TAMRA-CDK5 oligo, single point. purified delta FosB; percent of positive-control signal above neutral wells. activation, % at 25 µM. 0.99% of 340,000 active. AID 493131, 2011;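 active = mean activation above about 17%, with every replicate also reaching it, limit read from the data, passing the limit was not always enough; inconclusive = only one of the two conditions met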
SR-BI DiI inh = inhibitors of SR-BI mediated HDL lipid uptake, primary screen, ldlA[mSR-BI] cells, fluorescence, single point; Scavenger receptor class B member 1 (Mus musculus), Q61009; ldlA[mSR-BI] CHO cells, DiI-HDL uptake fluorescence, 3 h; inhibition, % at 12.5 µM; 0.96% of 320,000 active; AID 488896, 2010;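 active = mean replicate inhibition of at least 70% and a set share of replicates each scoring 70 or more; inconclusive = meets just one of the two criteria; inactive = fails both criteria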;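 also: 0% = median of neutral control wells and 100% = median of positive control wells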
Target sequence (Q61009 whole entry, looked up): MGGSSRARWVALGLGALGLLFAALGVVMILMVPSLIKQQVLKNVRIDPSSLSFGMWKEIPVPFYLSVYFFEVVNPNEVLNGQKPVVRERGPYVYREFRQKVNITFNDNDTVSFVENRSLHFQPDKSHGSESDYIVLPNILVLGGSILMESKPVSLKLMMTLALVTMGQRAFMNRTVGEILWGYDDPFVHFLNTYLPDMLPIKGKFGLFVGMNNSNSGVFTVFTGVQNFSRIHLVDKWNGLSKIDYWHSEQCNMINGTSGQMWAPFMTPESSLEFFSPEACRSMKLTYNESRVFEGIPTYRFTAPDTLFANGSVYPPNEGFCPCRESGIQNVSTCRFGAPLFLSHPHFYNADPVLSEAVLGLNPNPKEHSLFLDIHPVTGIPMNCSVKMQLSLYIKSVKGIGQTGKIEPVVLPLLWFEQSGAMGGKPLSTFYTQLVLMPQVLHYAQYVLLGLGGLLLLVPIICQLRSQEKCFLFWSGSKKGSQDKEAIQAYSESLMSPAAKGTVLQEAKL
PvdQ inh = P. aeruginosa PvdQ acylase inhibitors, primary screen, biochemical, fluorescence, plate reader and imaging, single point; PvdQ acylase [Pseudomonas aeruginosa LESB58]; purified PvdQ acylase; inhibition, % at 10 µM; 0.063% of 340,000 active; AID 488965, 2010; in the data active = inhibition above about 30%, passing the limit was not always enough; inconclusive = no clear call, values can overlap the other calls;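 also: 0% = vehicle neutral wells and 100% = reference inhibitor wells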
Ecoli rRNA inh = reduced GFP signal of wild-type E. coli, primary screen, bacterial rRNA inhibitor project, GFP/RFP fluorescence, OD600, single point | AID 720706, 2013 | 1.6% of 350,000 active | GFP signal change (wild-type ribosome), % (concentration not given with the values) | E. coli WT GFP vs humanized-ribosome RFP mutants, 24 h; stronger effect = lower value; DMSO median 0, no signal -100;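 active = significant combined selectivity score with lowered wild-type GFP, culture density cut under 30%, mutant RFP and density less affected; inactive = any of these conditions unmet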
SR-BI DiI-HDL act = activators of SR-BI mediated DiI-HDL uptake, primary screen, ldlA[mSR-BI] CHO cells, DiI fluorescence; 3 h; 100 = double the neutral-control signal; activation, % at 12.5 µM; 0.096% of 320,000 active; AID 504775, 2011;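 active = mean replicate activation of at least 60% and every replicate at or above 60%; inconclusive = mean or all-replicate condition met, but not both; inactive = mean below 60% and not all replicates reaching 60%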;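 also: 0% = median plate neutral-control signal and 100% = twice that signal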
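Assay system: LDL receptor-deficient CHO ldlA cells overexpressing murine SR-BI / Medium: BSA-supplemented, HEPES-buffered Ham's F12, pH 7.4 / Probe or stimulus: DiI-labelled HDL at 10 µg/mL final / Timing: compound with DiI-HDL co-incubation, 3 h at 37 °C / Technique: bottom-read cell fluorescence after medium removal, ex 550/em 595 nm / Measure: HDL uptake via cellular fluorescence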
XiGFP reactiv = activators of inactive X chromosome reactivation, primary screen, imaging, XiGFP fibroblasts, GFP high-content imaging, set 2 | 0.055% of 360,000 active | AID 743238, 2013 | XiGFP mouse fibroblasts, % GFP-positive cells imaging, 3 d; cells co-treated with 5-aza-dC sensitizer; scaled so ellipticine positive control = 100% | activation, % at 7.58 µM;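 active = mean normalized replicate activation at least 10% and every replicate at or above 10%; inconclusive = only one of the two criteria met; inactive = mean below 10% and not all replicates reach 10%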;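 also: 0% = median of on-plate neutral control wells and 100% = ellipticine 6 µM median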
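Schedule: 3 d treatment, 15 min room-temperature fixation; system: 68-5-11 XiGFP fibroblast line; buffer or medium: DMEM plus 5-aza-dC sensitizer; control set: ellipticine 6 µM positive control; compound: one concentration, pinned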
dFosB act-2 = activators of mouse delta FosB DNA binding, confirmation, biochemical, fluorescence polarization, TAMRA-CDK5 oligo, cherry-picked samples | shares compounds with dFosB act-1 | purified delta FosB; normalised: neutral wells 0, positive control 100 | activation, % at 24.9 µM | 2,400 tested, under 10 active | AID 588690, 2011;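 active = highest replicate activation at or above 34% and every replicate reaching that threshold; inconclusive = meets only one of the two criteria; inactive = meets neither criterion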;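 also: higher polarization means more probe DNA bound by delta FosB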
Numbers without * were called inactive; ? = inconclusive; . = not tested or not shown. Sampled rows, rich in hits. Any-hit rate of the full collection: about 2.6%.

SMILES	dFosB act-1	SR-BI DiI inh	PvdQ inh	Ecoli rRNA inh	SR-BI DiI-HDL act	XiGFP reactiv	dFosB act-2
Cc1ccc(O)c(C2=NCCNC(C(F)(F)C(F)F)=C2)c1	-5	-6	-1	.	6	.	.
COC(=O)c1ccc(NC(=O)c2ccc(N(C)S(C)(=O)=O)cc2)cc1	6	16	-11	.	-16	.	.
Cc1ccc2[nH]c(=O)c(CN(Cc3cccs3)Cc3nnnn3CC3CCCO3)cc2c1 (stereo not given)	-4	-5	9	.	5	.	.
Cc1cccc(NC(=O)NNC(=O)COc2ccc([N+](=O)[O-])cc2)c1C	31*	-17	-7	4	17	0	3
Cc1cc(S(=O)(=O)NCc2ccccc2)ccc1OCC(=O)NCc1cccnc1	-5	7	4	1	-7	0	.
CCn1cc(C(=O)N2CCCC(N3CCN(c4cccc(C(F)(F)F)c4)CC3)C2)cn1 (stereo not given)	-1	.	-2	-3	.	0	.
CC(C)Oc1ccc(C(CC(=O)O)NC(=O)Cc2ccc(Cl)cc2)cc1 (stereo not given)	-1	-16	-13	10	16	0	.
CCCCNC(=O)c1cc2c(-c3ccc(Cl)cc3)nn(C)c2s1	-12	69	-8	1	-69	0	.
N#C[C@@H]1[C@@H](c2ccccc2-c2cccc(F)c2)[C@H](CO)N1C(=O)Cc1cccnc1	.	.	.	-4	.	0	.
CCOc1ccc2nc3sc(C(=O)N4CCOCC4)c(N)c3cc2c1	-8	.	-2	-9	.	0	.
O=C(NNc1ccc([N+](=O)[O-])cc1)Nc1ccccc1	0	13	-4	9	-13	0	.
N#CCC(=O)N/N=C/c1cn(Cc2ccc(Cl)c(Cl)c2)c2ccccc12	51*	13	-8	.	-13	0	-1
O=C(N/N=C\c1ccc(CNS(=O)(=O)c2ccccc2)o1)C(=O)Nc1ccc(F)cc1	38*	17	-10	27	-17	0	4
CCC(C)NC(=O)Cn1c(=O)n(CCCCCC(=O)Nc2ccccc2)c(=O)c2sccc21 (stereo not given)	18*	14	5	.	-14	.	0
O=C(Cc1nc2ccccc2[nH]1)c1ccc([N+](=O)[O-])cc1	-4	34	-14	-14	-34	0	.
Cc1ccnc(NC(=S)NC(=O)c2cncc(Br)c2)c1	-7	0	2	.	0	0	.
O=C(Nc1ccc(Br)cc1)c1ccc(Br)c(S(=O)(=O)Nc2cccnc2)c1	28*	4	-24	.	-4	.	-3
COc1cc(C(=O)Nc2ccc(Oc3ncnc4sc(-c5ccccc5)cc34)cc2)cc(OC)c1OC	68*	65	0	.	-65	.	6
O=C(CCc1nc2ccccc2c(=O)[nH]1)NNC(=O)COc1ccccc1Cl	56*	-13	-13	12	13	0	1
CC(C)Cc1nnc(NC(=O)CCC(=O)NCc2ccccc2Cl)s1	19*	-9	-10	-7	9	0	8
O=C(Nc1cc(C(F)(F)F)ccc1-n1cncn1)c1ccc(-c2ccccc2)cc1	2	23	-14	.	.	.	.
Cn1cc(-c2csc(C(C)(O)c3cccc(F)c3)n2)cn1 (stereo not given)	.	.	.	0	.	1	.
O=C(CN1C(=O)COc2ccc(Cl)cc21)Nc1nccs1	20*	7	-3	5	-7	0	3
CC(CN1C(C)CCCC1C)OC(=O)c1ccc(Cl)cc1 (stereo not given)	5	-1	3	15	1	0	.
O=C(NCCc1ccc(Cl)cc1)C1CCC(CNc2nc(=S)[nH]c3ccccc23)CC1 (stereo not given)	72*	34	-14	-1	-34	0	6
SMILES	dFosB act-1	SR-BI DiI inh	PvdQ inh	Ecoli rRNA inh	SR-BI DiI-HDL act	XiGFP reactiv	dFosB act-2
COc1ccc(Cl)cc1NC(=O)CN(C)CC(=O)NCc1cccs1	-11	17	-6	-5	-17	0	.
Nc1c(C(=O)NCc2ccc3c(c2)OCO3)nnn1CC(=O)Nc1ccc(Br)cc1	51*	11	-15	17	-11	0	5
Cc1ccc2sc(NC(=O)c3ccc(N4C(=O)CCC4=O)cc3)nc2c1C	-3	61	-9	5	-61	0	.
CC1=C(C(N)=O)C(c2cccnc2)n2nc(SCc3ccccc3Cl)nc2N1 (stereo not given)	101*	11	6	.	-11	.	4
CCOC(=O)c1c(NC(=O)CN2CCCCC2)sc(C)c1C	-6	23	-13	-7	-23	0	.
COc1ccc(C(=O)Nc2ccc(C(=O)NCCc3ccc(OC)c(OC)c3)cc2)cc1	41*	79*	6	20	-79	0	3
O=C(/C=C/c1ccc2c(c1)OCO2)Nc1ccc(Cl)cn1	103*	19	-9	11	-19	1	-1
COc1ccc(NS(=O)(=O)c2cc([N+](=O)[O-])ccc2N/N=C\c2c(C)[nH]c3ccccc23)cc1	9	2	-4	.	-2	.	.
COc1ccc(O)c(C(=O)c2cnn(C(=O)c3cccc(S(=O)(=O)N(C)C)c3)c2)c1	37*	-5	-16	2	5	0	1
Cc1ccc(C)c(NC(=O)Cn2nnc(C(=O)NCc3ccco3)c2N)c1	30*	5	-14	10	-5	0	-5
O=C(COC(=O)c1cc([N+](=O)[O-])ccc1NCc1ccccc1Cl)NCC(F)(F)F	53*	32	-1	.	-32	.	5
CCCn1nc2cc(C(=O)NC3CCCc4ccccc43)ccc2c1OCC (stereo not given)	-15	65	1	-5	-65	0	.
Fc1ccc(Nc2nc(-c3ccncc3)nc3ccccc23)cc1F	89*	59	-5	4	-59	0	2
